From ChEMBL document CHEMBL1165950, “Design and synthesis of new potent anticancer pyrazoles with high FLT3 kinase inhibitory selectivity” (Bioorg Med Chem, 2010)

How the values were obtained:
Type in all cases: functional
MOLT-4 = assay: Cytotoxicity against human MOLT4 cells assessed as cell growth at 10 uM; conditions: read-out: Activity
Summary of the method: (§1)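 NCI-60 screen: cells grown in RPMI 1640 with 5% FBS and 2 mM L-glutamine, plated at 5000–40,000 cells/well according to doubling time, and preincubated 24 h at 37 °C, 5% CO2. The single 10 µM dose (DMSO stock) was added, then incubated 48 h. Cells were TCA-fixed and stained with 0.4% SRB, read at 515 nm, and growth % calculated against time-zero and control plates.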

T47D = assay: Cytotoxicity against human T47D cells assessed as cell growth at 10 uM; conditions: read-out: Activity; summary of the method: as §1
A498 = assay: Cytotoxicity against human A498 cells assessed as cell growth at 10 uM; conditions: read-out: Activity
Summary of the method: (§2)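 Single-dose NCI-60 screen at 10 µM. Cells were grown in RPMI 1640 with 5% FBS and 2 mM L-glutamine, then treated for 48 h at 37 °C. Protein was measured by SRB staining with absorbance at 515 nm. Percentage growth was recorded, and inhibition percentage was calculated as 100 minus growth percentage.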

OVCAR-3 = assay: Cytotoxicity against human OVCAR-3 cells assessed as cell growth at 10 uM; conditions: read-out: Activity; summary of the method: as §1
NCI-H23 = assay: Cytotoxicity against human NCI-H23 cells assessed as cell growth at 10 uM; conditions: read-out: Activity; summary of the method: as §1
SW-620 = assay: Cytotoxicity against human SW620 cells assessed as cell growth at 10 uM; conditions: read-out: Activity; summary of the method: as §1
ACHN = assay: Cytotoxicity against human ACHN cells assessed as cell growth at 10 uM; conditions: read-out: Activity; summary of the method: as §2
SR = assay: Cytotoxicity against human SR cells assessed as cell growth at 10 uM; conditions: read-out: Activity; summary of the method: as §1
SK-OV-3 = assay: Cytotoxicity against human SKOV3 cells assessed as cell growth at 10 uM; conditions: read-out: Activity; summary of the method: as §1
PC-3 = assay: Cytotoxicity against human PC3 cells assessed as cell growth at 10 uM; conditions: read-out: Activity; summary of the method: as §1
CAKI-1 = assay: Cytotoxicity against human Caki1 cells assessed as cell growth at 10 uM; conditions: read-out: Activity; summary of the method: as §2
SN12C = assay: Cytotoxicity against human SN12C cells assessed as cell growth at 10 uM; conditions: read-out: Activity; summary of the method: as §1
COLO 205 = assay: Cytotoxicity against human COLO205 cells assessed as cell growth at 10 uM; conditions: read-out: Activity; summary of the method: as §2
MCF7 = assay: Cytotoxicity against human MCF7 cells assessed as cell growth at 10 uM; conditions: read-out: Activity; summary of the method: as §1
OVCAR-5 = assay: Cytotoxicity against human OVCAR5 cells assessed as cell growth at 10 uM; conditions: read-out: Activity; summary of the method: as §1
NCI-H226 = assay: Cytotoxicity against human NCI-H226 cells assessed as cell growth at 10 uM; conditions: read-out: Activity; summary of the method: as §1
OVCAR-8 = assay: Cytotoxicity against human OVCAR8 cells assessed as cell growth at 10 uM; conditions: read-out: Activity; summary of the method: as §1
SF-295 = assay: Cytotoxicity against human SF295 cells assessed as cell growth at 10 uM; conditions: read-out: Activity; summary of the method: as §1
SF-268 = assay: Cytotoxicity against human SF268 cells assessed as cell growth at 10 uM; conditions: read-out: Activity; summary of the method: as §1
NCI/ADR-RES = assay: Cytotoxicity against human NCI/ADR-RES cells assessed as cell growth at 10 uM; conditions: read-out: Activity; summary of the method: as §1
MDA-MB-435 = assay: Cytotoxicity against human MDA-MB-435 cells assessed as cell growth at 10 uM; conditions: read-out: Activity; summary of the method: as §1
UACC-62 = assay: Cytotoxicity against human UACC62 cells assessed as cell growth at 10 uM; conditions: read-out: Activity; summary of the method: as §1
NCI-H522 = assay: Cytotoxicity against human NCI-H522 cells assessed as cell growth at 10 uM; conditions: read-out: Activity; summary of the method: as §1
[1] = Growth inhibition of human NCI60 cells at 10 uM after 48 hrs by sulforhodamine B assay relative to control; conditions: NCI60, 48 h, read-out: GI
Summary of the method: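 Single-dose NCI screen at 10 µM across the 60-line panel, 48 h exposure at 37 °C after a 24 h preincubation. Adherent cells were fixed with cold TCA and stained with 0.4% SRB, and absorbance was read at 515 nm. Inhibition % was taken as 100 minus growth %, and the mean across all lines was reported.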

[2] = Cytotoxicity against human Hs 578T cells assessed as cell growth at 10 uM; conditions: read-out: Activity; summary of the method: as §2
HOP-92 = assay: Cytotoxicity against human HOP92 cells assessed as cell growth at 10 uM; conditions: read-out: Activity; summary of the method: as §2
Malme-3M = assay: Cytotoxicity against human MALME-3M cells assessed as cell growth at 10 uM; conditions: read-out: Activity; summary of the method: as §1
TK-10 = assay: Cytotoxicity against human TK10 cells assessed as cell growth at 10 uM; conditions: read-out: Activity; summary of the method: as §1
UACC-257 = assay: Cytotoxicity against human UACC257 cells assessed as cell growth at 10 uM; conditions: read-out: Activity; summary of the method: as §1
K562 = assay: Cytotoxicity against human K562 cells assessed as cell growth at 10 uM; conditions: read-out: Activity; summary of the method: as §2
SK-MEL-5 = assay: Cytotoxicity against human SK-MEL-5 cells assessed as cell growth at 10 uM; conditions: read-out: Activity; summary of the method: as §1
UO-31 = assay: Cytotoxicity against human UO31 cells assessed as cell growth at 10 uM; conditions: read-out: Activity; summary of the method: as §1
EKVX = assay: Cytotoxicity against human EKVX cells assessed as cell growth at 10 uM; conditions: read-out: Activity; summary of the method: as §2
CCRF-CEM = assay: Cytotoxicity against human CCRF-CEM cells assessed as cell growth at 10 uM; conditions: read-out: Activity; summary of the method: as §2
HCT-15 = assay: Cytotoxicity against human HCT15 cells assessed as cell growth at 10 uM; conditions: read-out: Activity; summary of the method: as §2
IGROV-1 = assay: Cytotoxicity against human IGROV1 cells assessed as cell growth at 10 uM; conditions: read-out: Activity; summary of the method: as §2
NCI-H322M = assay: Cytotoxicity against human NCI-H322M cells assessed as cell growth at 10 uM; conditions: read-out: Activity; summary of the method: as §1
OVCAR-4 = assay: Cytotoxicity against human OVCAR4 cells assessed as cell growth at 10 uM; conditions: read-out: Activity; summary of the method: as §1
LOX IMVI = assay: Cytotoxicity against human LOXIMVI cells assessed as cell growth at 10 uM; conditions: read-out: Activity; summary of the method: as §1
HOP-62 = assay: Cytotoxicity against human HOP62 cells assessed as cell growth at 10 uM; conditions: read-out: Activity; summary of the method: as §2
SK-MEL-2 = assay: Cytotoxicity against human SK-MEL-2 cells assessed as cell growth at 10 uM; conditions: read-out: Activity; summary of the method: as §1
SF-539 = assay: Cytotoxicity against human SF539 cells assessed as cell growth at 10 uM; conditions: read-out: Activity; summary of the method: as §1
HT-29 = assay: Cytotoxicity against human HT-29 cells assessed as cell growth at 10 uM; conditions: read-out: Activity; summary of the method: as §2
SNB-19 = assay: Cytotoxicity against human SNB19 cells assessed as cell growth at 10 uM; conditions: read-out: Activity; summary of the method: as §1
BT-549 = assay: Cytotoxicity against human BT549 cells assessed as cell growth at 10 uM; conditions: read-out: Activity; summary of the method: as §2
[3] = Cytotoxicity against human […] cells assessed as cell growth at 10 uM; conditions: read-out: Activity; summary of the method: as §1
HCT-116 = assay: Cytotoxicity against human HCT116 cells assessed as cell growth at 10 uM; conditions: read-out: Activity; summary of the method: as §2
DU-145 = assay: Cytotoxicity against human DU145 cells assessed as cell growth at 10 uM; conditions: read-out: Activity; summary of the method: as §2
786-0 = assay: Cytotoxicity against human 786-0 cells assessed as cell growth at 10 uM; conditions: read-out: Activity; summary of the method: as §2
RXF 393 = assay: Cytotoxicity against human RXF393 cells assessed as cell growth at 10 uM; conditions: read-out: Activity; summary of the method: as §1
SNB-75 = assay: Cytotoxicity against human SNB75 cells assessed as cell growth at 10 uM; conditions: read-out: Activity; summary of the method: as §1
MDA-MB-231 = assay: Cytotoxicity against human MDA-MB-231 cells assessed as cell growth at 10 uM; conditions: read-out: Activity; summary of the method: as §1
MDA-MB-468 = assay: Cytotoxicity against human MDA-MB-468 cells assessed as cell growth at 10 uM; conditions: read-out: Activity; summary of the method: as §1
SK-MEL-28 = assay: Cytotoxicity against human SK-MEL-28 cells assessed as cell growth at 10 uM; conditions: read-out: Activity; summary of the method: as §1
HL-60(TB) = assay: Cytotoxicity against human HL-60(TB) cells assessed as cell growth at 10 uM; conditions: read-out: Activity
Summary of the method: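 NCI 60-cell panel screen at a single concentration of 10 µM. Cells are grown in RPMI 1640 with 5% FBS and 2 mM L-glutamine and read by SRB protein staining at 515 nm. Percent growth is measured relative to time-zero and untreated controls; inhibition % is 100 minus growth %.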

KM12 = assay: Cytotoxicity against human KM12 cells assessed as cell growth at 10 uM; conditions: read-out: Activity; summary of the method: as §1
NCI-H460 = assay: Cytotoxicity against human NCI-H460 cells assessed as cell growth at 10 uM; conditions: read-out: Activity; summary of the method: as §1
HCC 2998 = assay: Cytotoxicity against human HCC2998 cells assessed as cell growth at 10 uM; conditions: read-out: Activity; summary of the method: as §2
U-251 = assay: Cytotoxicity against human U251 cells assessed as cell growth at 10 uM; conditions: read-out: Activity; summary of the method: as §1
A549 = assay: Cytotoxicity against human A549 cells assessed as cell growth at 10 uM; conditions: read-out: Activity; summary of the method: as §2
M14 = assay: Cytotoxicity against human M14 cells assessed as cell growth at 10 uM; conditions: read-out: Activity; summary of the method: as §1

SMILES: COc1cc(C)cc(-c2nn(CC#N)cc2-c2ccnc(-c3ccc(C(C)=O)cc3)c2)c1
- growth at 10 µM (MOLT-4): 75.8%
- growth at 10 µM (T47D): 33.5%
- growth at 10 µM (A498): 93%
- growth at 10 µM (OVCAR-3): 108%
- growth at 10 µM (NCI-H23): 78.9%
- growth at 10 µM (SW-620): 94.7%
- growth at 10 µM (ACHN): 73.8%
- growth at 10 µM (SR): 78.4%
- growth at 10 µM (SK-OV-3): 89%
- growth at 10 µM (PC-3): 82.9%
- growth at 10 µM (CAKI-1): 87.2%
- growth at 10 µM (SN12C): 83.6%
- growth at 10 µM (COLO 205): 66.8%
- growth at 10 µM (MCF7): 27.6%
- growth at 10 µM (OVCAR-5): 108%
- growth at 10 µM (NCI-H226): 78.3%
- growth at 10 µM (OVCAR-8): 80.6%
- growth at 10 µM (SF-295): 103%
- growth at 10 µM (SF-268): 110%
- growth at 10 µM (NCI/ADR-RES): 73.8%
- growth at 10 µM (MDA-MB-435): 70%
- growth at 10 µM (UACC-62): 64.6%
- growth at 10 µM (NCI-H522): 66.6%
- inhibition of growth at 10 µM [1]: 18.2%
- growth at 10 µM [2]: 83.8%
- growth at 10 µM (HOP-92): 81.7%
- growth at 10 µM (Malme-3M): 139%
- growth at 10 µM (TK-10): 95.2%
- growth at 10 µM (UACC-257): 82.7%
- growth at 10 µM (K562): 70.6%
- growth at 10 µM (SK-MEL-5): 39.7%
- growth at 10 µM (UO-31): 79.1%
- growth at 10 µM (EKVX): 104%
- growth at 10 µM (CCRF-CEM): 92.6%
- growth at 10 µM (HCT-15): 68.7%
- growth at 10 µM (IGROV-1): 101%
- growth at 10 µM (NCI-H322M): 102%
- growth at 10 µM (OVCAR-4): 58.6%
- growth at 10 µM (LOX IMVI): 78.1%
- growth at 10 µM (HOP-62): 94.4%
- growth at 10 µM (SK-MEL-2): 89.1%
- growth at 10 µM (SF-539): 81.9%
- growth at 10 µM (HT-29): 79%
- growth at 10 µM (SNB-19): 92.2%
- growth at 10 µM (BT-549): 93.5%
- growth at 10 µM [3]: 82.9%
- growth at 10 µM (HCT-116): 76.6%
- growth at 10 µM (DU-145): 113%
- growth at 10 µM (786-0): 93.9%
- growth at 10 µM (RXF 393): 78.9%
- growth at 10 µM (SNB-75): 46.4%
- growth at 10 µM (MDA-MB-231): 73.8%
- growth at 10 µM (MDA-MB-468): 11.3%
- growth at 10 µM (SK-MEL-28): 75.4%
- growth at 10 µM (HL-60(TB)): 98.3%
- growth at 10 µM (KM12): 87.9%
- growth at 10 µM (NCI-H460): 106%
- growth at 10 µM (HCC 2998): 76.8%
- growth at 10 µM (U-251): 91.8%
- growth at 10 µM (A549): 67.1%
- growth at 10 µM (M14): 103%
